# According to ChEMBL document CHEMBL1153742, “Cytotoxic constituents of the lichen Diploicia canescens” (J Nat Prod, 2009):
# Columns and labels:
# Assay type in all cases: functional, cell-based
# B16 [1] = assay: Cytotoxicity against mouse B16 cells after 72 hrs by MTT assay; conditions: B16, 72 h
# In short: (§1)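 B16 melanoma cells were seeded at 15 000 cells/mL in RPMI 1640 with 5% FCS, and after 5 h the medium was switched to RPMI with 1% FCS. Serial dilutions from 0.25 to 100 µM were added on days 1, 2 and 3. Cells were incubated at 37 °C in 10% CO2 for 72 h, and viability was read by MTT on day 4. Each concentration ran in triplicate wells, and each experiment was repeated at least three times.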
# HaCaT = assay: Cytotoxicity against human HaCaT cells after 72 hrs by MTT assay
# In short: as §1, with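 “HaCaT keratinocytes” for “B16 melanoma cells”, “25” for “15”, “DMEM” for “RPMI 1640”, “10%” for “5%”, “reduced-serum DMEM.” for “RPMI with 1% FCS.”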
# B16 [2] = assay: Cytotoxicity against mouse B16 cells after 48 hrs by MTT assay; conditions: B16, 48 h
# In short: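 Mouse B16 melanoma cells were seeded at 30 000 cells/mL in RPMI 1640 with 10% FCS on day 0. Compound dilutions were added on day 1. Cells were incubated at 37 °C under 10% CO2, and growth and viability were read by MTT after 48 h. IC50 was derived from at least three independent experiments, with three wells per concentration.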
SMILES,IC50 (B16 [1]) [nM],IC50 (HaCaT) [nM],IC50 (B16 [2]) [nM]
COC(=O)c1c(Oc2c(C)c(Cl)c(OC)c(Cl)c2O)cc(OC)c(Cl)c1C [BUELLIN],250,> 10000,–
COc1cc2c(c(C)c1Cl)Oc1cc(OC)c(Cl)c(C)c1C(=O)O2 [SCENSIDIN],400,6100,–
COc1c(Cl)c(C)c2c(c1Cl)OC(=O)c1c(cc(O)c(Cl)c1C)O2 [DECHLORODEPLOICIN],1700,4300,–
COc1cc([C@@H]2c3cc4c(cc3[C@@H](O[C@@H]3O[C@@H]5CO[C@@H](C)O[C@H]5[C@H](O)[C@H]3O)[C@H]3COC(=O)[C@H]23)OCO4)cc(OC)c1O [ETOPOSIDE],280,550,–
COc1c(Cl)c(C)c2c(c1Cl)OC(=O)c1c(C)c(Cl)c(O)c(Cl)c1O2 [DIPLOICIN],4000,> 10000,–
COC(=O)[C@@]12Oc3ccc(-c4ccc5c(c4O)C(=O)C4=C(O)C[C@H](C)[C@H](O)[C@]4(C(=O)OC)O5)c(O)c3C(=O)C1=C(O)C[C@H](C)[C@@H]2O [SECALONIC ACID B],–,> 10000,2800
COC(=O)[C@@]12Oc3ccc(-c4ccc5c(c4O)C(O)C4=C(O)C[C@H](C)[C@@H](O)[C@]4(C(=O)OC)O5)c(O)c3C(=O)C1=C(O)C[C@H](C)[C@H]2O (some centres undefined) [SECALONIC ACID D],–,3700,280
